The source made the active and inactive calls. No cut-off for these calls is given here.
Experiments:
[1] = system: HeLa; experiment: Antiproliferative activity against human HeLa cells after 48 hrs by MTT assay relative to control; format: functional, cell-based
In short: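 HeLa cells exposed to compounds for 48 h; viability read as mitochondrial dehydrogenase activity by MTT reduction; IC50 values derived.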

[2] = system: Jurkat; experiment: Induction of apoptosis in Jurkat cells at 5 uM after 36 hrs by flow cytometry; format: functional, Homo sapiens
In short: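 Jurkat cells incubated 36 h with agents at 5 μM (DMSO control); apoptosis scored by flow cytometry after annexin-V/propidium iodide staining; two experiments.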

[3] = system: Jurkat; experiment: Cell cycle arrest in Jurkat cells assessed as accumulation at G0/G1 phase at 5 uM after 15 hrs relative to control; format: functional, Homo sapiens
In short: (§1)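 Jurkat cells treated 15 h (test agents 5 μM, colchicine 25 μM, DMSO vehicle control); DNA stained with Vybrant Orange and analysed by flow cytometry; percent of cells in G0/G1, S and G2/M given as mean ± SD.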

[4] = system: Jurkat; experiment: Cell cycle arrest in Jurkat cells assessed as accumulation at S phase at 5 uM after 15 hrs relative to control; format: functional, Homo sapiens; in short: as §1
[5] = system: Jurkat; experiment: Cell cycle arrest in Jurkat cells assessed as accumulation at G2/M phase at 5 uM after 15 hrs relative to control; format: functional, Homo sapiens; in short: as §1
[6] = system: Jurkat; experiment: Cell cycle arrest in Jurkat cells assessed as accumulation at G0/G1 phase at 25 uM after 15 hrs relative to control; format: functional, Homo sapiens; in short: as §1
[7] = system: Jurkat; experiment: Cell cycle arrest in Jurkat cells assessed as accumulation at S phase at 25 uM after 15 hrs relative to control; format: functional, Homo sapiens; in short: as §1
[8] = system: Jurkat; experiment: Cell cycle arrest in Jurkat cells assessed as accumulation at G2/M phase at 25 uM after 15 hrs relative to control; format: functional, Homo sapiens; in short: as §1

IC50 [1] | Structure (SMILES) | Activity [2] | also measured
3.5 µM | COc1cc(C2C(C#N)=C(N)Oc3cc(C)n(C)c(=O)c32)cc(Br)c1OC(C)=O (stereo not drawn) | 50% | –
0.33 µM | Cc1cc2c(c(=O)n1C)C(c1ccc(N(C)C)c(Br)c1)C(C#N)=C(N)O2 (stereo not drawn) | 50% | Activity [3]: 14.4%; Activity [4]: 18.1%; Activity [5]: 67.5%
43.3 µM | COc1cc(C2C(C#N)=C(N)Oc3cc(C)n(C)c(=O)c32)cc(OC)c1OC (stereo not drawn) | – | –
2.67 µM | COc1cc(C2C(C#N)=C(N)Oc3cc(C)n(C)c(=O)c32)cc(Br)c1O (stereo not drawn) | 50% | –
1.08 µM | CCOc1c(Br)cc(C2C(C#N)=C(N)Oc3cc(C)n(C)c(=O)c32)cc1OC (stereo not drawn) | 50% | –
0.58 µM | COc1cc(C2C(C#N)=C(N)Oc3cc(C)n(C)c(=O)c32)cc(Br)c1OC (stereo not drawn) | 50% | Activity [3]: 12%; Activity [4]: 19%; Activity [5]: 68.5%
6.33 µM | Cc1cc2c(c(=O)n1C)C(c1ccc(F)c(Br)c1)C(C#N)=C(N)O2 (stereo not drawn) | 50% | –

The remaining lines, values behind:

Structure (SMILES) | IC50 [1] | Activity [2] | also measured
Cc1cc2c(c(=O)n1C)C(c1ccc(Cl)c(Cl)c1)C(C#N)=C(N)O2 (stereo not drawn) | 18.3 µM | – | Activity ([2]; Homo sapiens): inactive
Cc1cc2c(c(=O)n1C)C(c1cccc([N+](=O)[O-])c1)C(C#N)=C(N)O2 (stereo not drawn) | 35 µM | – | Activity ([2]; Homo sapiens): inactive
COc1ccc(CCn2c(C)cc3c(c2=O)C(c2cc(OC)c(OC)c(OC)c2)C(C#N)=C(N)O3)cc1OC (stereo not drawn) | 22.7 µM | – | Activity ([2]; Homo sapiens): inactive
Cc1cc2c(c(=O)o1)C(c1cccc(Br)c1)C(C#N)=C(N)O2 (stereo not drawn) | > 100 µM | – | –
COc1cc2c(c(OC)c1OC)-c1ccc(OC)c(=O)cc1[C@@H](NC(C)=O)CC2 [COLCHICINE] | – | – | Activity [6]: 19%; Activity [7]: 23.1%; Activity [8]: 57.9%
Cc1cc2c(c(=O)n1C)C(c1cccc(Br)c1)C(C#N)=C(N)O2 (stereo not drawn) | 6.5 µM | 50% | –
Cc1cc2c(c(=O)n1C)C(c1ccc(C(C)C)cc1)C(C#N)=C(N)O2 (stereo not drawn) | > 100 µM | – | Activity ([2]; Homo sapiens): inactive

— ChEMBL document CHEMBL1149527, “Antiproliferative and apoptosis inducing properties of pyrano[3,2-c]pyridones accessible by a one-step multicomponent synthesis” (Bioorg Med Chem Lett, 2007)
